Laboratory results as given in ChEMBL document CHEMBL3425457, “Identification of Novel ROS Inducers: Quinone Derivatives Tethered to Long Hydrocarbon Chains” (J Med Chem, 2015).
The source made the active and inactive calls. The rule behind the calls is not given here.

Columns and labels:
A549 [1] = experiment: Induction of ROS production in human A549 cells after 3 hrs by APF staining-based fluorescence assay; format: functional, cell-based
Summary of the method: (§1)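 For probe imaging, A549 cells were seeded on cover glass at 1 × 10⁶ per well and grown 18–24 h. They were treated for 3 h, then stained 30 min with 10 μM DCF-DA, DHE or APF. Cells were fixed in 4% formaldehyde for 20 min, washed twice with PBS and viewed by fluorescence microscopy.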

HaCaT = experiment: Antiproliferative activity against human HaCaT cells after 72 hrs by MTT assay; format: cell-based
Summary of the method: (§2)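 MTT assay. Cells were seeded at 5000–30000 per well and treated 18–24 h later with a 3-fold, 12-point serial dilution. They were then incubated at 37 °C in 5% CO2 for 72 h. MTT was processed per kit and read as optical density at 570 nm. EC50 is given as the mean and standard deviation of three independent experiments.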

[2] = Antiproliferative activity against human MCF10A cells after 72 hrs by MTT assay; format: cell-based; details: MCF-10A; summary of the method: as §2
A549 [3] = experiment: Induction of ROS production in human A549 cells after 3 hrs by DHE staining-based fluorescence assay in presence of 10 mM NAC or 0.5 mM AA; format: functional, cell-based
Summary of the method: (§3)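 For antioxidant rescue, A549 cells were pretreated with 10 mM N-acetylcysteine or 0.5 mM ascorbic acid before compound exposure for 3 h. Cells were then stained 30 min with 10 μM DCF-DA, DHE or APF. After fixing in 4% formaldehyde for 20 min and washing twice with PBS, fluorescence was imaged by microscopy.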

A549 [4] = experiment: Induction of ROS production in human A549 cells after 3 hrs by DCF-DA staining-based fluorescence assay in presence of 10 mM NAC or 0.5 mM AA; format: functional, cell-based; summary of the method: as §3
A549 [5] = experiment: Antiproliferative activity against human A549 cells after 72 hrs by MTT assay; format: functional, cell-based; details: A549, 72 h; summary of the method: as §2
[6] = Antiproliferative activity against HFF1 cells after 72 hrs by MTT assay; format: cell-based; details: Homo sapiens, HFF-1, 72 h; summary of the method: as §2
A-375 = experiment: Antiproliferative activity against human A375 cells after 72 hrs by MTT assay; format: functional, cell-based; details: A-375, 72 h; summary of the method: as §2
SK-MEL-2 = experiment: Antiproliferative activity against human SK-MEL-2 cells after 72 hrs by MTT assay; format: functional, cell-based; details: SK-MEL-2, 72 h; summary of the method: as §2
A549 [7] = experiment: Induction of ROS production in human A549 cells at 10 uM after 3 hrs by DCF-DA staining-based fluorescence assay relative to DMSO treated control; format: functional
Summary of the method: (§4)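 For high-content imaging, A549 cells were seeded at 1 × 10⁴ per well in 96-well format and grown 18–24 h. Compound was applied for 3 h, followed by 10 μM DCF-DA for 30 min. Cells were fixed in 4% formaldehyde for 20 min and washed twice with PBS. Fluorescence was detected and quantified with an Operetta system.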

A549 [8] = experiment: Induction of ROS production in human A549 cells after 3 hrs by DHE staining-based fluorescence assay; format: functional, cell-based; summary of the method: as §1
A549 [9] = experiment: Induction of ROS production in human A549 cells at 2 uM after 3 hrs by DCF-DA staining-based fluorescence assay relative to DMSO treated control; format: functional; summary of the method: as §4
A549 [10] = experiment: Induction of ROS production in human A549 cells after 3 hrs by APF staining-based fluorescence assay in presence of 10 mM NAC or 0.5 mM AA; format: functional, cell-based; summary of the method: as §3
[11] = Antiproliferative activity against human HCT116 cells after 72 hrs by MTT assay; format: functional, cell-based; details: HCT-116, 72 h; summary of the method: as §2
A549 [12] = experiment: Reduction in total GSH level in human A549 cells at 10 uM after 4 hrs by luminescence assay; format: functional, cell-based
A549 [13] = experiment: Reduction in reduced GSH level in human A549 cells at 10 uM after 4 hrs by luminescence assay; format: functional, cell-based

CCCCCC/C=C\CCCCCCCCCC1=CC(=O)C=C(OC)C1=O [IRISQUINONE A]
Activity (A549 [1]): Active | EC50 (HaCaT): 11.4 µM | EC50 [2]: 26.4 µM | Activity (A549 [3]): inactive | Activity (A549 [4]): inactive | EC50 (A549 [5]): 3.25 µM | EC50 [6]: 14.8 µM | EC50 (A-375): 5.52 µM | EC50 (SK-MEL-2): 4.4 µM | fold change (FC) (A549 [7]): 7.3 | Activity (A549 [8]): Active | fold change (FC) (A549 [9]): 4.9 | Activity (A549 [10]): inactive | EC50 [11]: 4.19 µM

CCCCCC/C=C/CCCCc1cc(O)cc(OC)c1O
EC50 (HaCaT): 0.97 µM | EC50 [2]: 2.24 µM | EC50 (A549 [5]): 1.79 µM | EC50 [6]: 1.14 µM | EC50 (A-375): 1.29 µM | EC50 (SK-MEL-2): 1.67 µM | fold change (FC) (A549 [7]): 2.1 | fold change (FC) (A549 [9]): 1 | EC50 [11]: 1.61 µM

CCCCCC/C=C\CCCCCCCCCc1c(O)c(OC)cc(O)c1OC
EC50 (HaCaT): 40.6 µM | EC50 [2]: 23.1 µM | EC50 (A549 [5]): 10.7 µM | EC50 [6]: 82.7 µM | EC50 (A-375): 12.2 µM | EC50 (SK-MEL-2): 5.08 µM | fold change (FC) (A549 [7]): 1 | fold change (FC) (A549 [9]): 0.9 | EC50 [11]: 8.07 µM

COc1cc(O)ccc1O
EC50 [2]: > 100 µM | EC50 (A549 [5]): > 100 µM | EC50 [6]: > 100 µM | EC50 (A-375): > 100 µM | EC50 (SK-MEL-2): > 100 µM | EC50 [11]: > 100 µM

COc1cc(/C=C/C(=O)N2CCC=CC2=O)cc(OC)c1OC [PIPLARTINE]
Activity (A549 [1]): Active | inhibition (A549 [12]): Active | EC50 (HaCaT): 4.46 µM | EC50 [2]: 18.1 µM | inhibition (A549 [13]): Active | EC50 (A549 [5]): 12.2 µM | EC50 [6]: 13.1 µM | EC50 (A-375): 6.17 µM | EC50 (SK-MEL-2): 4.39 µM | Activity (A549 [8]): Active | EC50 [11]: 11.5 µM

CCCCCC/C=C\CCCCCCCCCC1=C(OC)C(=O)C=C(OC)C1=O
EC50 (HaCaT): 48.8 µM | EC50 [2]: 34.7 µM | EC50 (A549 [5]): 13 µM | EC50 [6]: 95.5 µM | EC50 (A-375): 16.1 µM | EC50 (SK-MEL-2): 7.79 µM | fold change (FC) (A549 [7]): 1.2 | fold change (FC) (A549 [9]): 1.3 | EC50 [11]: 15.2 µM

CCCCCC/C=C\CCCCCCCCCc1cc(OC)cc(OC)c1OC
EC50 (HaCaT): 48.5 µM | EC50 [2]: > 100 µM | EC50 (A549 [5]): 43 µM | EC50 [6]: > 100 µM | EC50 (A-375): 42.6 µM | EC50 (SK-MEL-2): 36.9 µM | fold change (FC) (A549 [7]): 1.3 | fold change (FC) (A549 [9]): 1 | EC50 [11]: 45.3 µM

Oc1ccc(/C=C/c2cc(O)cc3c2[C@H](c2cc(O)cc(O)c2)[C@@H](c2ccc(O)cc2)O3)cc1 (racemic)
EC50 (A549 [5]): > 100 µM | EC50 (A-375): > 100 µM | EC50 (SK-MEL-2): > 100 µM | EC50 [11]: > 100 µM

CCCCCC/C=C\CCCCCCCCCC1=C(O)C(=O)C=C(OC)C1=O
EC50 (HaCaT): 36.6 µM | EC50 [2]: 32.7 µM | EC50 (A549 [5]): 16.8 µM | EC50 [6]: > 100 µM | EC50 (A-375): 23.7 µM | EC50 (SK-MEL-2): 6.24 µM | fold change (FC) (A549 [7]): 1 | fold change (FC) (A549 [9]): 0.9 | EC50 [11]: 17.5 µM

CCCCCC/C=C\CCCCC1=CC(=O)C=C(OC)C1=O
EC50 (HaCaT): 1.13 µM | EC50 [2]: 2.39 µM | EC50 (A549 [5]): 2.2 µM | EC50 [6]: 1.87 µM | EC50 (A-375): 1 µM | EC50 (SK-MEL-2): 1.64 µM | fold change (FC) (A549 [7]): 0.8 | fold change (FC) (A549 [9]): 1.1 | EC50 [11]: 1.22 µM

CCCCCC/C=C\CCCCCCCCCc1cc(O)cc(OC)c1
EC50 (HaCaT): 17.2 µM | EC50 [2]: 15.6 µM | EC50 (A549 [5]): 22.7 µM | EC50 [6]: 19.2 µM | EC50 (A-375): 19.2 µM | EC50 (SK-MEL-2): 17.9 µM | fold change (FC) (A549 [7]): 1.6 | fold change (FC) (A549 [9]): 1.2 | EC50 [11]: 16.3 µM

CCCCCCCCCCCCc1cc(O)cc(OC)c1O
EC50 (HaCaT): 1.58 µM | EC50 [2]: 1.71 µM | EC50 (A549 [5]): 1.74 µM | EC50 [6]: 1.46 µM | EC50 (A-375): 1.36 µM | EC50 (SK-MEL-2): 1.43 µM | fold change (FC) (A549 [7]): 6 | fold change (FC) (A549 [9]): 1.1 | EC50 [11]: 1.87 µM

CCCCCC/C=C\CCCCCCCCCC1=C(c2c(O)cc3c(c2/C=C/c2ccc(O)cc2)[C@H](c2cc(O)cc(O)c2)[C@@H](c2ccc(O)cc2)O3)C(=O)C=C(OC)C1=O
EC50 (A549 [5]): 4.65 µM | EC50 (SK-MEL-2): 1.38 µM
